Measured values reported in ChEMBL document CHEMBL1129060, “N6,C8-distributed adenosine derivatives as partial agonists for adenosine A1 receptors” (J Med Chem, 1996).
Values joined by “and” are separate entries in the source; they are usually repeats but may differ in a detail not shown here. Equal values may be shown once.

What was measured:
[1] = target: T1, Adenosine receptor A1 (Rattus norvegicus) (UniProt P25099); test: Relative affinities for rat Adenosine A1 receptor in the presence and absence of GTP
T1 sequence (whole entry): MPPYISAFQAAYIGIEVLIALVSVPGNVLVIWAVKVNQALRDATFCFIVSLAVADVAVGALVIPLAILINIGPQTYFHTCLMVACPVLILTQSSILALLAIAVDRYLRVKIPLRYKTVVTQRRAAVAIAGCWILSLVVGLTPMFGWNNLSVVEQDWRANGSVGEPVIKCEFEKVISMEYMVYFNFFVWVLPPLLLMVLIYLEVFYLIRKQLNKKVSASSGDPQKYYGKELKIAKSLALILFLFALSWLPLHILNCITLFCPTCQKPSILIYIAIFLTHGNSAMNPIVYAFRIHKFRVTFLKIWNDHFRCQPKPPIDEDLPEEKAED
Method in brief: (§1)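 Rat cortical membranes. [3H]DPCPX displacement run with and without 1 mM GTP. The GTP shift is the ratio of apparent Ki with GTP to Ki without GTP. Data from two to three independent experiments, each in duplicate.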

Adenosine receptor A1 [2] = target: T2, Adenosine receptor A1 (Rattus norvegicus, UniProt P25099); test: Displacement of [3H]DPCPX (with GTP) from Adenosine A1 receptor of rat cortical membrane
T2 sequence (P25099 whole entry): T1 sequence (whole entry)
Method in brief: (§2)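 Rat cerebral cortex membranes, antagonist radioligand [3H]DPCPX, displacement run both with and without 1 mM GTP. Apparent Ki derived under each condition; their ratio gives the GTP shift. Two to three independent experiments, each in duplicate.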

Adenosine A2 receptor = Adenosine A2 receptor (Rattus norvegicus, UniProt P29276+P30543); test: Displacement of [3H]-CGS- 21680 from Adenosine A2 receptor of rat striatal membranes; format: cell membranes, Membrane
Rattus norvegicus [3] = test: Maximum reduction heart rate of rat at a dose of 8.0 mg/kg; format: functional
Method in brief: (§3)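 Adult male SPF Wistar rats (200-250 g), conscious, free-ranging, arterial catheter. 30 min accommodation, then 15 min baseline recording before i.v. infusion in 20% (v/v) DMSO/water. Arterial pressure and heart rate monitored continuously for 5.5 h. Vehicle-only controls; dosing 10:00-11:00 a.m. Maximum reduction from pre-administration level reported as mean ± SE.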

Rattus norvegicus [4] = test: Mean arterial pressure was recorded in conscious, normo tensive and unrestrained rats that received an intravenous infusion of drugs at a dose of 8 mg/kg; format: functional, Artery; method in brief: as §3
Adenosine receptor A1 [5] = target: T2, Adenosine receptor A1; test: Displacement of [3H]DPCPX (without GTP) from Adenosine A1 receptor of rat cortical membrane; method in brief: as §2
Rattus norvegicus [6] = test: Effect on heart rate was measured after intravenous administration (8 mg/kg) in rat; format: functional; method in brief: as §3
Rattus norvegicus [7] = test: Maximum reduction heart rate of rat at a dose of 4.8 mg/kg; format: functional
Method in brief: (§4)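 Conscious, free-ranging, normotensive male SPF Wistar rats (200-250 g). Intravenous infusion in 20% (v/v) DMSO/water; vehicle-only controls. Arterial catheter; 30 min accommodation. Heart rate and arterial blood pressure recorded continuously from 15 min before dosing (baseline) through 5.5 h. Dosing done between 10:00 and 11:00 a.m. Values given as means ± SE.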

Rattus norvegicus [8] = test: Mean arterial pressure was recorded in conscious, normo tensive and unrestrained rats that received an intravenous infusion of drugs at a dose of 4.8 mg/kg; format: functional, Artery; method in brief: as §4
Rattus norvegicus [9] = test: Effect on heart rate was measured after intravenous administration (4.8 mg/kg) in rat; format: functional; method in brief: as §4
Rattus norvegicus [10] = test: Maximum reduction heart rate of rat at a dose of 0.20 mg/kg; format: functional; settings: dose 0.2 mg/kg; method in brief: as §3
Rattus norvegicus [11] = test: Mean arterial pressure was recorded of conscious, normo tensive and unrestrained rats that received an intravenous infusion of drugs at a dose of 0.20 mg/kg; format: functional, Artery; settings: dose 0.2 mg/kg; method in brief: as §3
Rattus norvegicus [12] = test: Maximum reduction heart rate of ratat a dose of 0.20 mg/kg; format: functional; settings: dose 0.2 mg/kg; method in brief: as §3
Adenosine receptor A1 [13] = target: T2, Adenosine receptor A1; test: Binding affinity for adenosine A1 receptor from rat cortical membrane using [3H]DPCPX without GTP; method in brief: as §1

SMILES	GTP shift [1]	Ki (Adenosine receptor A1 [2]) [µM]	Ki (Adenosine A2 receptor) [µM]	Ki (Adenosine receptor A1 [5]; read-out: Ki) [µM]	further results
CCCCNc1nc2c(N)ncnc2n1[C@@H]1O[C@H](CO)[C@@H](O)[C@H]1O	4	45.5	11.5	–	–
CCNc1nc2c(N)ncnc2n1C1O[C@H](CO)[C@@H](O)[C@H]1O (some centres not stated)	3.6	23.8	3.97	6.56	–
OC[C@H]1O[C@@H](n2cnc3c(NC4CCCC4)ncnc32)[C@H](O)[C@@H]1O [N6-CYCLOPENTYLADENOSINE]	–	–	0.58	–	Reduction (Rattus norvegicus [10]): 54%; MAP (Rattus norvegicus [11]): 109 mmHg; Reduction (Rattus norvegicus [12]): 54%; Heart rate (Rattus norvegicus [9]): 345 beats min-1
CCCNc1nc2c(N)ncnc2n1C1O[C@H](CO)[C@@H](O)[C@H]1O (some centres not stated)	5.8	34.7	4.96	5.96	–
Nc1ncnc2c1nc(NC1CCCC1)n2C1O[C@H](CO)[C@@H](O)[C@H]1O (some centres not stated)	–	–	–	–	Ki (Adenosine receptor A1 [5]): Not Active
CNc1ncnc2c1nc(NC1CCCC1)n2[C@@H]1O[C@H](CO)[C@@H](O)[C@H]1O	2.8	15.7	101	5.61	–
CNc1nc2c(N)ncnc2n1[C@@H]1O[C@H](CO)[C@@H](O)[C@H]1O	7.7	18.6	1.85	2.42	–

Further molecules by falling Ki (Adenosine receptor A1 [2]), results first:

GTP shift [1]	Ki (Adenosine receptor A1 [2]) [µM]	Ki (Adenosine A2 receptor) [µM]	Ki (Adenosine receptor A1 [5]; read-out: Ki) [µM]	SMILES	further results
1.1	1.76	59.4	1.59	CCCNc1ncnc2c1nc(NC1CCCC1)n2C1O[C@H](CO)[C@@H](O)[C@H]1O (some centres not stated)	–
2.8	1.33	10.1	0.47	CCNc1nc2c(NC3CCCC3)ncnc2n1[C@@H]1O[C@H](CO)[C@@H](O)[C@H]1O	Reduction (Rattus norvegicus [7]): 25% and 24%; MAP (Rattus norvegicus [8]): 100 mmHg; Heart rate (Rattus norvegicus [9]): 350 beats min-1
1.2	1.28	45.5	1.09	OC[C@H]1O[C@@H](n2c(NC3CCCC3)nc3c(NC4CCCC4)ncnc32)[C@H](O)[C@@H]1O	Reduction (Rattus norvegicus [3]): 2% and 3%; MAP (Rattus norvegicus [4]): 94 mmHg; Heart rate (Rattus norvegicus [6]): 329 beats min-1
4.1	1.26	30.2	0.31	CCNc1ncnc2c1nc(NC1CCCC1)n2[C@@H]1O[C@H](CO)[C@@H](O)[C@H]1O	–
2.3	1.13	12.4	0.5	CCCCNc1nc2c(NC3CCCC3)ncnc2n1C1O[C@H](CO)[C@@H](O)[C@H]1O (some centres not stated)	Reduction (Rattus norvegicus [3]): 8% and 11%; MAP (Rattus norvegicus [4]): 94 mmHg; Heart rate (Rattus norvegicus [6]): 348 beats min-1
3	1.05	7.67	0.35	CCCNc1nc2c(NC3CCCC3)ncnc2n1[C@@H]1O[C@H](CO)[C@@H](O)[C@H]1O	Reduction (Rattus norvegicus [7]): 20% and 15%; MAP (Rattus norvegicus [8]): 90 mmHg; Heart rate (Rattus norvegicus [9]): 344 beats min-1
3.8	0.98	20.8	–	CNc1nc2c(NC3CCCC3)ncnc2n1[C@@H]1O[C@H](CO)[C@@H](O)[C@H]1O	Reduction (Rattus norvegicus [7]): 34% and 50%; Ki (Adenosine receptor A1 [13]): 0.26 µM; MAP (Rattus norvegicus [8]): 105 mmHg; Heart rate (Rattus norvegicus [9]): 334 beats min-1
1.1	0.86	35.3	0.76	CCCCNc1ncnc2c1nc(NC1CCCC1)n2[C@@H]1O[C@H](CO)[C@@H](O)[C@H]1O	–
